Measured values from ChEMBL document CHEMBL1137715, “A facile synthesis of alpha,alpha'-(EE)-bis(benzylidene)-cycloalkanones and their antitubercular evaluations” (2009).
Converted amounts (≈) assume the structure as drawn. The source made the active and inactive calls. The rule behind the calls is not given here.

How the values were obtained:
[1] = tested on: Mycobacterium tuberculosis; test: Antitubercular activity against Mycobacterium tuberculosis H37Ra after 5 days by microplate alamar blue assay; format: functional; conditions: 120 h
Summary of the method: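 Microplate Alamar Blue assay on M. tuberculosis H37Ra. A log-phase culture was diluted to a final OD550 nm of 0.05 in Sauton's medium. Test compounds in DMSO were dispensed into 96-well plates, with two-fold dilutions in the initial screen.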

[2] = tested on: Mycobacterium tuberculosis; test: Antitubercular activity against Mycobacterium tuberculosis H37Rv after 24 hrs by agar microdilution method; format: functional
Summary of the method: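 Agar microdilution on M. tuberculosis H37Rv. Two-fold compound dilutions were made in 7H10 agar with OADC. Inoculum came from L–J medium, harvested in 0.85% saline with 0.05% Tween-80. Slants were held 24 h at 37 °C, then streaked with 5×10^4 bacilli per tube and incubated at 37 °C for 30 days. MIC was the concentration giving complete colony inhibition versus medium-only control.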

Candida albicans = test: Antimicrobial activity against Candida albicans ATCC 1405B after 48 hrs by standard microbroth dilution technique; format: functional
Cryptococcus neoformans = test: Antimicrobial activity against Cryptococcus neoformans after 72 hrs by standard microbroth dilution technique; format: functional
Aspergillus fumigatus = test: Antimicrobial activity against Aspergillus fumigatus after 72 hrs by standard microbroth dilution technique; format: functional
Candida parapsilosis = test: Antimicrobial activity against Candida parapsilosis ATCC 22019 after 48 hrs by standard microbroth dilution technique; format: functional; conditions: Lodderomyces parapsilosis, ATCC 22019, 48 h
Escherichia coli = test: Antimicrobial activity against Escherichia coli ATCC 9637 after 24 hrs by standard microbroth dilution technique; format: functional, organism-based
Pseudomonas aeruginosa = test: Antimicrobial activity against Pseudomonas aeruginosa ATCC BAA-427 after 24 hrs by standard microbroth dilution technique; format: functional, organism-based
Staphylococcus aureus = test: Antimicrobial activity against Staphylococcus aureus ATCC 25923 after 24 hrs by standard microbroth dilution technique; format: functional, organism-based
Klebsiella pneumoniae = test: Antimicrobial activity against Klebsiella pneumoniae ATCC 27736 after 24 hrs by standard microbroth dilution technique; format: functional, organism-based
Sporothrix schenckii = test: Antimicrobial activity against Sporothrix schenckii after 72 hrs by standard microbroth dilution technique; format: functional
[3] = tested on: Trichophyton mentagrophytes; test: Antimicrobial activity against Trichophyton mentagrophytes after 96 hrs by standard microbroth dilution technique; format: functional

O=C1/C(=C/c2ccc(Cl)cc2)CCCC/C1=C\c1ccc(Cl)cc1
MIC [1]: > 12.5 µg/mL | MIC [2]: > 12.5 µg/mL | MIC (Candida albicans): > 50 µg/mL | MIC (Cryptococcus neoformans): > 50 µg/mL | MIC (Aspergillus fumigatus): > 50 µg/mL | MIC (Candida parapsilosis): > 50 µg/mL | Activity (Escherichia coli): inactive | Activity (Pseudomonas aeruginosa): inactive | Activity (Staphylococcus aureus): inactive | Activity (Klebsiella pneumoniae): inactive

O=C1CCCCC1C(O)c1ccccc1[N+](=O)[O-] (stereo not given)
MIC [1]: > 12.5 µg/mL | MIC [2]: > 12.5 µg/mL | MIC (Candida albicans): > 50 µg/mL | MIC (Cryptococcus neoformans): > 50 µg/mL | MIC (Aspergillus fumigatus): > 50 µg/mL | MIC (Candida parapsilosis): > 50 µg/mL | Activity (Escherichia coli): inactive | Activity (Pseudomonas aeruginosa): inactive | Activity (Staphylococcus aureus): inactive | Activity (Klebsiella pneumoniae): inactive

O=C1/C(=C/c2ccc(Cl)cc2)CCC/C1=C\c1ccc(Cl)cc1
MIC [1]: > 12.5 µg/mL | MIC [2]: > 12.5 µg/mL | MIC (Candida albicans): > 50 µg/mL | MIC (Cryptococcus neoformans): > 50 µg/mL | MIC (Aspergillus fumigatus): > 50 µg/mL | MIC (Candida parapsilosis): > 50 µg/mL | Activity (Escherichia coli): inactive | Activity (Pseudomonas aeruginosa): inactive | Activity (Staphylococcus aureus): inactive | Activity (Klebsiella pneumoniae): inactive

NNC(=O)c1ccncc1 [ISONIAZID]
MIC [2]: 0.75 µg/mL (≈ 5.47 µM)

COc1ccc(/C=C2\CCC/C(=C\c3ccc(OC)c(OC)c3)C2=O)cc1OC
MIC [1]: > 12.5 µg/mL | MIC [2]: > 12.5 µg/mL | MIC (Candida albicans): > 50 µg/mL | MIC (Cryptococcus neoformans): > 50 µg/mL | MIC (Aspergillus fumigatus): > 50 µg/mL | MIC (Candida parapsilosis): > 50 µg/mL | Activity (Escherichia coli): inactive | Activity (Pseudomonas aeruginosa): inactive | Activity (Staphylococcus aureus): inactive | Activity (Klebsiella pneumoniae): inactive

OC1/C(=C/c2ccc(Br)cc2)CCC/C1=C\c1ccc(Br)cc1 (stereo not given)
MIC [1]: > 12.5 µg/mL | MIC [2]: 12.5 µg/mL (≈ 28.8 µM) | MIC (Candida albicans): > 50 µg/mL | MIC (Cryptococcus neoformans): > 50 µg/mL | MIC (Aspergillus fumigatus): > 50 µg/mL | MIC (Candida parapsilosis): > 50 µg/mL | Activity (Escherichia coli): inactive | Activity (Pseudomonas aeruginosa): inactive | Activity (Staphylococcus aureus): inactive | Activity (Klebsiella pneumoniae): inactive

COc1cc(/C=C2\CCC/C(=C\c3cc(OC)c(OC)c(OC)c3)C2=O)cc(OC)c1OC
MIC [1]: > 12.5 µg/mL | MIC [2]: > 12.5 µg/mL | MIC (Candida albicans): > 50 µg/mL | MIC (Cryptococcus neoformans): > 50 µg/mL | MIC (Aspergillus fumigatus): > 50 µg/mL | MIC (Candida parapsilosis): > 50 µg/mL | Activity (Escherichia coli): inactive | Activity (Pseudomonas aeruginosa): inactive | Activity (Staphylococcus aureus): inactive | Activity (Klebsiella pneumoniae): inactive

O=C1/C(=C/c2ccco2)CCC/C1=C\c1ccco1
MIC [1]: > 12.5 µg/mL | MIC [2]: > 12.5 µg/mL | MIC (Candida albicans): > 50 µg/mL | MIC (Cryptococcus neoformans): > 50 µg/mL | MIC (Aspergillus fumigatus): > 50 µg/mL | MIC (Candida parapsilosis): > 50 µg/mL | Activity (Escherichia coli): inactive | Activity (Pseudomonas aeruginosa): inactive | Activity (Staphylococcus aureus): inactive | Activity (Klebsiella pneumoniae): inactive

O=C1/C(=C/c2ccc3ccccc3c2)CCC/C1=C\c1ccc2ccccc2c1
MIC [1]: > 12.5 µg/mL | MIC [2]: > 12.5 µg/mL | MIC (Candida albicans): > 50 µg/mL | MIC (Cryptococcus neoformans): > 50 µg/mL | MIC (Aspergillus fumigatus): > 50 µg/mL | MIC (Candida parapsilosis): > 50 µg/mL | Activity (Escherichia coli): inactive | Activity (Pseudomonas aeruginosa): inactive | Activity (Staphylococcus aureus): inactive | Activity (Klebsiella pneumoniae): inactive

O=C1/C(=C/c2ccc(Br)cc2)CCC/C1=C\c1ccc(Br)cc1
MIC [1]: 1.56 µg/mL (≈ 3.61 µM) | MIC [2]: 12.5 µg/mL (≈ 28.9 µM) | MIC (Sporothrix schenckii): 25 µg/mL (≈ 57.8 µM) | MIC [3]: 12.5 µg/mL (≈ 28.9 µM) | Activity (Escherichia coli): inactive | Activity (Pseudomonas aeruginosa): inactive | Activity (Staphylococcus aureus): inactive | Activity (Klebsiella pneumoniae): inactive

O=C1CCCCC1C(O)c1ccc([N+](=O)[O-])cc1 (stereo not given)
MIC [1]: > 12.5 µg/mL | MIC [2]: 12.5 µg/mL (≈ 50.1 µM) | MIC (Candida albicans): > 50 µg/mL | MIC (Cryptococcus neoformans): > 50 µg/mL | MIC (Aspergillus fumigatus): > 50 µg/mL | MIC (Candida parapsilosis): > 50 µg/mL | Activity (Escherichia coli): inactive | Activity (Pseudomonas aeruginosa): inactive | Activity (Staphylococcus aureus): inactive | Activity (Klebsiella pneumoniae): inactive

COc1ccc(/C=C2\CC/C(=C\c3ccc(OC)c(OC)c3)C2=O)cc1OC
MIC [1]: > 12.5 µg/mL | MIC [2]: > 12.5 µg/mL | MIC (Candida albicans): > 50 µg/mL | MIC (Cryptococcus neoformans): > 50 µg/mL | MIC (Aspergillus fumigatus): > 50 µg/mL | MIC (Candida parapsilosis): > 50 µg/mL | Activity (Escherichia coli): inactive | Activity (Pseudomonas aeruginosa): inactive | Activity (Staphylococcus aureus): inactive | Activity (Klebsiella pneumoniae): inactive

O=C1/C(=C/c2ccc(OCc3ccccc3)cc2)CCC/C1=C\c1ccc(OCc2ccccc2)cc1
MIC [1]: > 12.5 µg/mL | MIC [2]: > 12.5 µg/mL | MIC (Candida albicans): > 50 µg/mL | MIC (Cryptococcus neoformans): > 50 µg/mL | MIC (Aspergillus fumigatus): > 50 µg/mL | MIC (Candida parapsilosis): > 50 µg/mL | Activity (Escherichia coli): inactive | Activity (Pseudomonas aeruginosa): inactive | Activity (Staphylococcus aureus): inactive | Activity (Klebsiella pneumoniae): inactive

O=C1CCCCC1C(O)c1cccc([N+](=O)[O-])c1 (stereo not given)
MIC [1]: > 12.5 µg/mL | MIC [2]: 12.5 µg/mL (≈ 50.1 µM) | MIC (Candida albicans): > 50 µg/mL | MIC (Cryptococcus neoformans): > 50 µg/mL | MIC (Aspergillus fumigatus): > 50 µg/mL | MIC (Candida parapsilosis): > 50 µg/mL | Activity (Escherichia coli): inactive | Activity (Pseudomonas aeruginosa): inactive | Activity (Staphylococcus aureus): inactive | Activity (Klebsiella pneumoniae): inactive

O=C1/C(=C/c2ccccc2)CCC/C1=C\c1ccccc1 [2,6-DIBENZYLIDENECYCLOHEXANONE]
MIC [1]: > 12.5 µg/mL | MIC [2]: 6.25 µg/mL (≈ 22.8 µM) | MIC (Candida albicans): > 50 µg/mL | MIC (Cryptococcus neoformans): > 50 µg/mL | MIC (Aspergillus fumigatus): > 50 µg/mL | MIC (Candida parapsilosis): > 50 µg/mL | Activity (Escherichia coli): inactive | Activity (Pseudomonas aeruginosa): inactive | Activity (Staphylococcus aureus): inactive | Activity (Klebsiella pneumoniae): inactive

COc1ccc(/C=C2\CCCC/C(=C\c3ccc(OC)cc3)C2=O)cc1
MIC [1]: 6.25 µg/mL (≈ 17.9 µM) | MIC [2]: > 12.5 µg/mL | MIC (Candida albicans): > 50 µg/mL | MIC (Cryptococcus neoformans): > 50 µg/mL | MIC (Aspergillus fumigatus): > 50 µg/mL | MIC (Candida parapsilosis): > 50 µg/mL | Activity (Escherichia coli): inactive | Activity (Pseudomonas aeruginosa): inactive | Activity (Staphylococcus aureus): inactive | Activity (Klebsiella pneumoniae): inactive

CC[C@@H](CO)NCCN[C@@H](CC)CO [ETHAMBUTOL]
MIC [2]: 3.25 µg/mL (≈ 15.9 µM)

O=C1CCCCC1C(O)c1ccc(Br)cc1 (stereo not given)
MIC [1]: > 12.5 µg/mL | MIC [2]: 12.5 µg/mL (≈ 44.1 µM) | MIC (Candida albicans): > 50 µg/mL | MIC (Cryptococcus neoformans): > 50 µg/mL | MIC (Aspergillus fumigatus): > 50 µg/mL | MIC (Candida parapsilosis): > 50 µg/mL | Activity (Escherichia coli): inactive | Activity (Pseudomonas aeruginosa): inactive | Activity (Staphylococcus aureus): inactive | Activity (Klebsiella pneumoniae): inactive

COc1ccc(/C=C2\CCCC/C(=C\c3ccc(OC)c(OC)c3)C2=O)cc1OC
MIC [1]: > 12.5 µg/mL | MIC [2]: > 12.5 µg/mL | MIC (Candida albicans): > 50 µg/mL | MIC (Cryptococcus neoformans): > 50 µg/mL | MIC (Aspergillus fumigatus): > 50 µg/mL | MIC (Candida parapsilosis): > 50 µg/mL | Activity (Escherichia coli): inactive | Activity (Pseudomonas aeruginosa): inactive | Activity (Staphylococcus aureus): inactive | Activity (Klebsiella pneumoniae): inactive

O=C1/C(=C/c2ccc([N+](=O)[O-])cc2)CCC/C1=C\c1ccc([N+](=O)[O-])cc1
MIC [1]: 3.12 µg/mL (≈ 8.56 µM) | MIC [2]: 12.5 µg/mL (≈ 34.3 µM) | MIC (Candida albicans): > 50 µg/mL | MIC (Cryptococcus neoformans): > 50 µg/mL | MIC (Aspergillus fumigatus): > 50 µg/mL | MIC (Candida parapsilosis): > 50 µg/mL | Activity (Escherichia coli): inactive | Activity (Pseudomonas aeruginosa): inactive | Activity (Staphylococcus aureus): inactive | Activity (Klebsiella pneumoniae): inactive

O=C1/C(=C/c2ccc(Br)cc2)CCCC/C1=C\c1ccc(Br)cc1
MIC [1]: > 12.5 µg/mL | MIC [2]: > 12.5 µg/mL | MIC (Candida albicans): > 50 µg/mL | MIC (Cryptococcus neoformans): > 50 µg/mL | MIC (Aspergillus fumigatus): > 50 µg/mL | MIC (Candida parapsilosis): > 50 µg/mL | Activity (Escherichia coli): inactive | Activity (Pseudomonas aeruginosa): inactive | Activity (Staphylococcus aureus): inactive | Activity (Klebsiella pneumoniae): inactive

O=C1/C(=C/c2ccc(F)cc2)CCC/C1=C\c1ccc(F)cc1
MIC [1]: 12.5 µg/mL (≈ 40.3 µM) | MIC [2]: > 12.5 µg/mL | MIC (Candida albicans): > 50 µg/mL | MIC (Cryptococcus neoformans): > 50 µg/mL | MIC (Aspergillus fumigatus): > 50 µg/mL | MIC (Candida parapsilosis): > 50 µg/mL | Activity (Escherichia coli): inactive | Activity (Pseudomonas aeruginosa): inactive | Activity (Staphylococcus aureus): inactive | Activity (Klebsiella pneumoniae): inactive

O=[N+]([O-])c1ccc(/C=C2\CCC/C(=C\c3ccc([N+](=O)[O-])cc3)C2O)cc1
MIC [1]: > 12.5 µg/mL | MIC [2]: > 12.5 µg/mL | MIC (Candida albicans): > 50 µg/mL | MIC (Cryptococcus neoformans): > 50 µg/mL | MIC (Aspergillus fumigatus): > 50 µg/mL | MIC (Candida parapsilosis): > 50 µg/mL | Activity (Escherichia coli): inactive | Activity (Pseudomonas aeruginosa): inactive | Activity (Staphylococcus aureus): inactive | Activity (Klebsiella pneumoniae): inactive
